Source: ChEMBL document CHEMBL2046297, “Synthesis and evaluation of substituted dibenzo[c,e]azepine-5-ones as P-glycoprotein-mediated multidrug resistance reversal agents” (Bioorg Med Chem Lett, 2012)
Activity calls are given as the source filed them. No cut-off for these calls is given here.

Experiments:
K562 [1] = experiment: Antiproliferative activity against human K562 cells after 72 hrs by MTS assay; assay type: functional, cell-based; details: K562, 72 h
Method in brief: (§1)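 Growth inhibition of parental K562 and drug-resistant K562/A02 leukemia cells, measured by MTS after 72 h exposure. IC50 is the concentration giving a 50% drop in cell growth. Values are means of three experiments. ADR served as positive control.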

[2] = molecular target: ATP-dependent translocase ABCB1 (Homo sapiens, UniProt P08183); experiment: Inhibition of P-glycoprotein-mediated rhodamine 123 uptake expressed in multidrug-resistant human K562/A02 cells assessed as fluorescence activity ratio at 10 uM after 72 hrs by flow cytometry relative to untreated control; assay type: cell-based; details: k562/a02, 72 h
Method in brief: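 Rh123 accumulation in P-gp-overexpressing K562/A02 cells with compound at 10 µM. FAR is the ratio of mean Rh123 fluorescence intensity in treated versus untreated cells. VRP served as positive control.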

[3] = Antiproliferative activity against multidrug-resistant human K562/A02 cells overexpressing p-glycoprotein after 72 hrs by MTS assay; assay type: functional, cell-based; details: K562/A02, 72 h; method in brief: as §1
K562/A02 [4] = experiment: Inhibition of Pgp-mediated rhodamine-123 efflux in multidrug-resistance human K562/A02 cells assessed as increase in intracellular accumulation of rhodamine-123 after 60 mins by fluorescence microscopic analysis; assay type: cell-based
Method in brief: (§2)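 K562/A02 cells were incubated with 0.5 µM Rh123 or 0.5 µM ADR, with or without 0.33, 3.3 or 10 µM compound, at 37 °C for 30 min. K562 cells received dye only. Cells were washed twice in PBS, resuspended in medium and left 60 min at 37 °C for efflux. Read-out was fluorescence microscopy or flow cytometry (ex/em 488/520 nm Rh123; 488/570 nm ADR). Vehicle was 0.1% DMSO.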

K562/A02 [5] = experiment: Inhibition of Pgp-mediated adriamycin efflux in multidrug-resistance human K562/A02 cells assessed as increase in intracellular accumulation of adriamycin after 60 mins by FACS flow cytometry; assay type: cell-based; method in brief: as §2
K562/A02 [6] = experiment: Survival of human K562/A02 cells in presence of adriamycin at 2.5 uM after 72 hrs by MTS assay
K562/A02 [7] = experiment: Survival of human K562/A02 cells in presence of adriamycin at 10 uM after 72 hrs by MTS assay
K562 [8] = experiment: Potentiation of adriamycin-induced cytotoxicity in human K562 cells after 72 hrs by MTS assay; assay type: functional, cell-based
Method in brief: (§3)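 Chemosensitization was tested by co-treating K562/A02 cells with 2 µM ADR or K562 cells with 0.04 µM ADR, plus compound at 2.5, 5 or 10 µM, for 72 h. Survival was read by MTS and compared with ADR alone. VRP served as positive control.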

K562/A02 [9] = experiment: Inhibition of Pgp-mediated multidrug-resistance in human K562/A02 cells assessed as potentiation of adriamycin-induced cytotoxicity after 72 hrs by MTS assay; assay type: cell-based; method in brief: as §3
K562/A02 [10] = experiment: Survival of human K562/A02 cells in presence of adriamycin at 5 uM after 72 hrs by MTS assay

Chain of ATP-dependent translocase ABCB1 (P08183 whole entry): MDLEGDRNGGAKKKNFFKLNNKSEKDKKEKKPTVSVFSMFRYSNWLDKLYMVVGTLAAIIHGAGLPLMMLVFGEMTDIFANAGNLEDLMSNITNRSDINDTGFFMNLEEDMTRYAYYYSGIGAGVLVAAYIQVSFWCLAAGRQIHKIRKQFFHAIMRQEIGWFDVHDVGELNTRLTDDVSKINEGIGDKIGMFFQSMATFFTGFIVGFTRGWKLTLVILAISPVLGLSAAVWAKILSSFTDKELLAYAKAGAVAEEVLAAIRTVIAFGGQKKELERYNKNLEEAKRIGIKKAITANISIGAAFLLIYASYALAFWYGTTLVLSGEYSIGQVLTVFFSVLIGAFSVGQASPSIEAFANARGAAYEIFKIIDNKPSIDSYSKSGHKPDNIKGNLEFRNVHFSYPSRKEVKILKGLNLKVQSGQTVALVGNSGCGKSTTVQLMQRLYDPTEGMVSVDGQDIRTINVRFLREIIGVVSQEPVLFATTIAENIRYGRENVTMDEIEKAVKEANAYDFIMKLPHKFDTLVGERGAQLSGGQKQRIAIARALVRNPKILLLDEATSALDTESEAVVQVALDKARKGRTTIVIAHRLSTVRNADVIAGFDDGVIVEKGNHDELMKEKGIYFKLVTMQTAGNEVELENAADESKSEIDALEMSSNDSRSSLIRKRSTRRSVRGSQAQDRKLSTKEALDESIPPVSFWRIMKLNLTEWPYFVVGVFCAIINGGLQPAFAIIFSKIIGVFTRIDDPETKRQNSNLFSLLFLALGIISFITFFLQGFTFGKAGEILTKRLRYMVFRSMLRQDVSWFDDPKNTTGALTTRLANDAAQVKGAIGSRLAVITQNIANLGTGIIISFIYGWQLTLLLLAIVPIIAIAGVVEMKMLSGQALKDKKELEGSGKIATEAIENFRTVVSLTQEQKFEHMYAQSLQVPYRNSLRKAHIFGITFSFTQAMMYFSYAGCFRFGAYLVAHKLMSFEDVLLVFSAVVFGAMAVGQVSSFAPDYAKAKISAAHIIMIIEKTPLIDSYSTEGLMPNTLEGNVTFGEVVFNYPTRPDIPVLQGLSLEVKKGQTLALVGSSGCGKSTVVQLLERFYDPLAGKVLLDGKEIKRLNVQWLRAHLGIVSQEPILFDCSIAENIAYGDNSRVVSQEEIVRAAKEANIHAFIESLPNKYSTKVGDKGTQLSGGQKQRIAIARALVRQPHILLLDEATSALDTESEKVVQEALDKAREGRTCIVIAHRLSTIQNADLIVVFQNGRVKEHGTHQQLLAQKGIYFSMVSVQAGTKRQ

| Structure (SMILES) | IC50 (K562 [1]) [µM] | Ratio [2] | IC50 [3] [µM] | inhibition (K562/A02 [4]) | inhibition (K562/A02 [5]) | survival rate (K562/A02 [6]) [%] | survival rate (K562/A02 [7]) [%] | Activity (K562 [8]) | inhibition (K562/A02 [9]) | survival rate (K562/A02 [10]) [%] |
| --- | --- | --- | --- | --- | --- | --- | --- | --- | --- | --- |
| COc1cc2c(c3c1OCO3)-c1c(cc(OC)c3c1OCO3)C(=O)N(CCN1CCCC1)C2 | > 100 | 1.65 | > 100 | – | – | – | – | – | – | – |
| COc1cc2c(c3c1OCO3)-c1c(cc(OC)c3c1OCO3)C(=O)N(CCN(C)C)C2 | > 100 | 1.44 | > 100 | – | – | – | – | – | – | – |
| COc1cc2c(c3c1OCO3)-c1c(cc(OC)c3c1OCO3)C(=O)N(CCN1CCN(C)CC1)C2 | > 100 | 1.03 | > 100 | – | – | – | – | – | – | – |
| COc1ccc(CCN(C)CCCC(C#N)(c2ccc(OC)c(OC)c2)C(C)C)cc1OC (configuration not stated) [VERAPAMIL] | – | 4.16 | – | – | – | – | – | – | – | – |
| COc1cc2c(c3c1OCO3)-c1c(cc(OC)c3c1OCO3)C(=O)N(CCN1CCN(Cc3ccccc3)CC1)C2 | 49.2 | 14.11 | 56.3 | Dose-dependent effect | Dose-dependent effect | 33.9 | 7.5 | inactive | Dose-dependent effect | 19.9 |
| CCN(CC)CCN1Cc2cc(OC)c3c(c2-c2c(cc(OC)c4c2OCO4)C1=O)OCO3 | 62.4 | 2.57 | 94.8 | – | – | – | – | – | – | – |
| CCCN(CCC)CCN1Cc2cc(OC)c3c(c2-c2c(cc(OC)c4c2OCO4)C1=O)OCO3 | > 100 | 2.84 | > 100 | – | – | – | – | – | – | – |
| COc1cc2c(c3c1OCO3)-c1c(cc(OC)c3c1OCO3)C(=O)N(CCN1CCCCC1)C2 | 90 | 3.46 | 91.1 | – | – | – | – | – | – | – |
| COc1cc2c(c3c1OCO3)-c1c(cc(OC)c3c1OCO3)C(=O)N(CCN1CCOCC1)C2 | > 100 | 3.23 | > 100 | – | – | – | – | – | – | – |
